Data as given in ChEMBL document CHEMBL1128728, “Synthesis and evaluation of terbenzimidazoles as topoisomerase I inhibitors” (J Med Chem, 1995).

Legend:
RPMI 8402 [1] = experiment: Cytotoxicity against Camptothecin-resistant (CPT -K5) cell line.; format: functional, cell-based; settings: Homo sapiens
Summary of the method: (§1)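 MTT microtiter tetrazolium assay; human lymphoblast RPMI 8402 and camptothecin-resistant CPT-K5 grown in suspension at 37 °C, 5% CO2, RPMI medium with 10% heat-inactivated FBS, 2 mM L-glutamine, penicillin 100 U/mL, streptomycin 0.1 mg/mL. Continuous exposure to varying drug concentrations; MTT read at end of day 4; IC50 calculated.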

RPMI 8402 [2] = experiment: Cytotoxicity against Human lymphoblast (RPMI 8402) cell line; format: functional, cell-based; summary of the method: as §1
[3] = tested on: DNA topoisomerase 1 (Bos taurus); experiment: The compound was tested for topoisomerase-1 mediated DNA cleavage, activity is expressed as REC(relative effective concentration) i.e., concentration relative to Hoechst 33342.
KB 3-1 [4] = experiment: Cytotoxicity against human epidermoid carcinoma (KB3-1) cell line; format: functional, cell-based
Summary of the method: (§2)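 KB3-1 epidermoid carcinoma cells and KBV-1, their vinblastine-selected MDR1-overexpressing variant, were grown as monolayers in 5% CO2 in Dulbecco's medium with 10% heat-inactivated FBS. Viability was measured by MTT tetrazolium microtiter assay after 4 days of continuous exposure to varying drug concentrations, and IC50 was calculated.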

RPMI 8402 [5] = experiment: Cytotoxicity against Camptothecin-resistant (CPT -K5) cell line; format: functional, cell-based; settings: Homo sapiens
Summary of the method: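 MTT tetrazolium assay in 96-well plates on CPT-K5, a camptothecin-resistant variant of human lymphoblast RPMI 8402, grown in suspension at 37 °C, 5% CO2 in RPMI medium with 10% heat-inactivated FBS, 2 mM L-glutamine, penicillin and streptomycin. Cells were exposed continuously to varying drug concentrations, with MTT read at the end of day 4. IC50 was calculated.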

KB [6] = experiment: Cytotoxicity against human epidermoid carcinoma vinblastine-selected multidrug-resistant (KBV-1) cell line; format: functional, cell-based; summary of the method: as §2
KB [7] = experiment: Cytotoxicity against human epidermoid carcinoma vinblastine-selected multidrug-resistant (KBV-1) cell line.; format: functional, cell-based
Summary of the method: (§3)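 Human epidermoid carcinoma KB3-1 and vinblastine-selected MDR1-overexpressing KBV-1 grown as monolayers in 5% CO2, Dulbecco's medium with 10% heat-inactivated FBS. Cytotoxicity by MTT microtiter tetrazolium assay after continuous exposure to varying drug concentrations for 4 days; IC50 calculated.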

KB 3-1 [8] = experiment: Cytotoxicity against human epidermoid carcinoma (KB3-1) cell line.; format: functional, cell-based; summary of the method: as §3

Structure (SMILES)	IC50 (RPMI 8402 [1]) [nM]	IC50 (RPMI 8402 [2]) [nM]	Relative concentration [3]	IC50 (KB 3-1 [4]) [nM]	IC50 (RPMI 8402 [5]) [nM]	IC50 (KB [6]) [nM]	IC50 (KB [7]) [nM]	IC50 (KB 3-1 [8]) [nM]
c1ccc2[nH]c(-c3ccc4[nH]c(-c5ccc6[nH]cnc6c5)nc4c3)nc2c1	28000	14000	1.1					
N#Cc1ccc2[nH]c(-c3ccc4[nH]cnc4c3)nc2c1		> 25000	1000					
CCOc1ccc(-c2nc3cc(-c4nc5cc(N6CCN(C)CC6)ccc5[nH]4)ccc3[nH]2)cc1		30		10	900	1200		
COc1ccc(-c2nc3cc(-c4nc5cc(C#N)ccc5[nH]4)ccc3[nH]2)cc1		27000	3.3					
CCCc1ccc2[nH]c(-c3ccc4[nH]c(-c5ccc6[nH]cnc6c5)nc4c3)nc2c1	20000	7600	100					
c1cc(-c2ccc3[nH]c(-c4ccc5[nH]c(-c6ccc7[nH]cnc7c6)nc5c4)nc3c2)ccn1	2500	35	2				10	20
c1ccc(-c2ccc3[nH]c(-c4ccc5[nH]c(-c6ccc7[nH]cnc7c6)nc5c4)nc3c2)nc1	5800	160	3.3				90	50
c1ccc(-c2ccc3[nH]c(-c4ccc5[nH]c(-c6ccc7[nH]cnc7c6)nc5c4)nc3c2)cc1	580	90	2				350	580
c1cncc(-c2ccc3[nH]c(-c4ccc5[nH]c(-c6ccc7[nH]cnc7c6)nc5c4)nc3c2)c1	2500	35	2				20	20
N#Cc1ccc2[nH]c(-c3ccc4[nH]c(-c5ccc6[nH]cnc6c5)nc4c3)nc2c1	> 25000	> 25000	1					
COc1ccc(-c2nc3cc(-c4nc5cc(-c6nc7cc(C#N)ccc7[nH]6)ccc5[nH]4)ccc3[nH]2)cc1		> 20000	1000					
